Assay results taken from ChEMBL document CHEMBL5329167, “Design, synthesis and evaluation of halogenated phenazine antibacterial prodrugs targeting nitroreductase enzymes for activation” (RSC Med Chem, 2023).
≈ marks a conversion by molar mass, not a printed value. Calls of active or inactive are those of the source. The calls are words filed in the database; no cut-off is given here.

Columns and labels:
[1] = test system: Staphylococcus epidermidis; test: Antibacterial activity against Staphylococcus epidermidis clinical isolate CL-1 assessed as bacterial growth inhibition incubated for 16 hrs by CLSI based broth microdilution method; format: functional
[2] = test system: Staphylococcus aureus; test: Antibacterial activity against Staphylococcus aureus clinical isolate 129 assessed as bacterial growth inhibition incubated for 16 hrs by CLSI based broth microdilution method; format: functional
[3] = test system: Staphylococcus aureus; test: Antibacterial activity against methicillin-resistant Staphylococcus aureus clinical isolate 1 assessed as bacterial growth inhibition incubated for 16 hrs by CLSI based broth microdilution method; format: functional
[4] = test system: Staphylococcus aureus; test: Antibacterial activity against Staphylococcus aureus clinical isolate 156 assessed as bacterial growth inhibition incubated for 16 hrs by CLSI based broth microdilution method; format: functional
[5] = test system: Staphylococcus aureus; test: Antibacterial activity against Staphylococcus aureus clinical isolate 138 assessed as bacterial growth inhibition incubated for 16 hrs by CLSI based broth microdilution method; format: functional
[6] = test system: Staphylococcus aureus; test: Antibacterial activity against Staphylococcus aureus clinical isolate 147 assessed as bacterial growth inhibition incubated for 16 hrs by CLSI based broth microdilution method; format: functional
[7] = test system: Staphylococcus aureus; test: Antibacterial activity against methicillin-resistant Staphylococcus aureus clinical isolate 2 assessed as bacterial growth inhibition incubated for 16 hrs by CLSI based broth microdilution method; format: functional
[8] = test system: Staphylococcus epidermidis; test: Antibacterial activity against Staphylococcus epidermidis 12228 assessed as bacterial growth inhibition incubated for 16 hrs by CLSI based broth microdilution method; format: functional
Outline: (§1)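 CLSI broth microdilution in LB: eleven 2-fold serial dilutions, 0.10–100 µM. DMSO vehicle/negative control diluted from 0.5% v/v. Wells seeded with ~10⁵ cells from log-phase culture (OD₆₀₀ 0.6–0.8), held 16 h at 37 °C. MIC taken as the lowest concentration preventing growth by OD₆₀₀ turbidity. Minimum three independent experiments.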

[9] = Lipophilicity, LogP of compound in octanol-water mixture incubated for 1 hr by UV-vis spectroscopy; format: physicochemical
Outline: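 Shake-flask partition: compound in octanol (1% v/v DMSO) mixed with equal volume water, stirred vigorously, left 1 h at room temperature to separate. Octanol-phase concentration measured by UV-Vis at 370 or 380 nm against a serial-dilution standard curve. Water concentration obtained by mass balance; LogP = log10(Coct/Cw). Acetophenone as positive control. Three independent experiments.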

[10] = test system: Streptococcus pneumoniae; test: Antibacterial activity against Streptococcus pneumoniae 6303 assessed as bacterial growth inhibition incubated for 16 hrs by CLSI based broth microdilution method; format: functional; outline: as §1
[11] = Hemolytic activity against red blood cells (unknown origin) at 200 uM; format: toxicity, cell-based, Erythrocyte; settings: read-out: Activity
[12] = test system: Staphylococcus aureus; test: Antibacterial activity against methicillin-resistant Staphylococcus aureus 1707 assessed as zone of inhibition at 10 mM incubated for 16 hrs by agar diffusion assay; format: functional
Outline: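 Modified Kirby-Bauer disk diffusion. 100 µL MRSA 1707 inoculum (OD₆₀₀ 0.7, ~10⁸ CFU) spread on LB agar and left 30 min. 10 µL of 10 mM DMSO compound solution then pipetted onto the plate. Incubation 16 h at 37 °C; zone of inhibition area (cm²) measured. Three independent experiments.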

[13] = Metal chelating activity assessed as formation of phenazine-iron complex measured for 1 to 60 mins by UV-vis spectroscopy; settings: time 1-60 min
Outline: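 Compound from a 10 mM DMSO stock diluted in DMSO in a cuvette, alone or with ammonium iron(II) sulfate hexahydrate (10 mM aqueous stock). Spectra of the compound-only cuvette and the iron-containing cuvette are compared by UV-vis spectrometry to judge phenazine–iron(II) complex formation.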

[14] = test system: Enterococcus faecalis; test: Antibacterial activity against Enterococcus faecalis OG1RF assessed as bacterial growth inhibition incubated for 16 hrs by CLSI based broth microdilution method; format: functional
Outline: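 Broth microdilution per CLSI in brain-heart infusion: eleven 2-fold dilutions spanning 0.10–100 µM, with DMSO vehicle/negative control topping at 0.5% v/v. Inoculum ~10⁵ cells/well from log-phase culture (OD₆₀₀ 0.6–0.8). 37 °C, 16 h. MIC is the lowest concentration preventing growth, read as OD₆₀₀ turbidity. At least three independent experiments.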

[15] = Cytotoxicity against HEK293 cells incubated for 48 hrs by MTT assay; format: toxicity, cell-based; settings: human
Outline: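 HEK-293 cells (10⁴/well) in DMEM with 10% FBS, penicillin/streptomycin, settled overnight at 37 °C, 5% CO₂. Medium replaced with compound at 0.10–100 µM (2-fold steps); DMSO as negative control. After 48 h at 37 °C, MTT (5 mg/mL stock) added for 3 h. Formazan dissolved in DMSO, OD read at 570 nm. Eight replicates per treatment.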

[16] = test system: Staphylococcus aureus; test: Antibacterial activity against methicillin-resistant Staphylococcus aureus BAA-44 assessed as bacterial growth inhibition incubated for 16 hrs by CLSI based broth microdilution method; format: functional
Outline: (§2)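 Broth microdilution per CLSI in LB, eleven two-fold serial dilutions spanning 0.10 to 100 µM. Inoculum ~10⁵ cells/well from fresh log-phase culture (OD₆₀₀ 0.6–0.8). MIC taken as lowest concentration preventing growth after 16 h at 37 °C, read by OD₆₀₀ turbidity. DMSO vehicle control, top 0.5% v/v. At least three independent experiments.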

[17] = test system: Staphylococcus aureus; test: Antibacterial activity against methicillin-resistant Staphylococcus aureus 1707 assessed as bacterial growth inhibition incubated for 16 hrs by CLSI based broth microdilution method; format: functional; outline: as §2
[18] = test system: Staphylococcus epidermidis; test: Antibacterial activity against methicillin-resistant Staphylococcus epidermidis 35984 assessed as bacterial growth inhibition incubated for 16 hrs by CLSI based broth microdilution method; format: functional; outline: as §2
[19] = test system: Enterococcus; test: Antibacterial activity against vancomycin-resistant Enterococcus 700221 assessed as bacterial growth inhibition incubated for 16 hrs by CLSI based broth microdilution method; format: functional
Outline: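 Growth scored by OD₆₀₀ turbidity after 16 h at 37 °C; MIC is the lowest concentration preventing growth. DMSO vehicle control up to 0.5% v/v. Three or more independent experiments.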

[20] = test system: Staphylococcus aureus; test: Antibacterial activity against methicillin-resistant Staphylococcus aureus BAA-1707 assessed as bacterial growth inhibition incubated for 16 hrs by CLSI based broth microdilution method; format: functional; outline: as §2

Row | SMILES | MIC [1] [µM] | MIC [2] [µM] | MIC [3] [µM] | MIC [4] [µM] | MIC [5] [µM] | MIC [6] [µM] | MIC [7] [µM] | MIC [8] [µM] | logP at 1 h [9] | MIC [10] [µM] | hemolysis at 200 µM [11] [%] | diameter of the inhibition zone (DIZ) [12] [cm2] | Activity [13] | MIC [14] [µM] | CC50 at 48 h [15] [µM] | MIC [16] [µM] | MIC [17] [µM] | MIC [18] [µM] | MIC [19] [µM] | MIC [20] [µM]
1 | COc1cccc(OC)c1C(=O)N[C@@H]1C(=O)N2[C@@H]1SC(C)(C)[C@@H]2C(=O)O [METHICILLIN] | 12.5 (≈ 4.76 µg/mL) | 37.5 (≈ 14.3 µg/mL) | 37.5 (≈ 14.3 µg/mL) | 25 (≈ 9.51 µg/mL) | 37.5 (≈ 14.3 µg/mL) | 6.25 (≈ 2.38 µg/mL) | > 100 |  |  |  |  |  |  |  |  |  |  |  |  | 
2 | CN(C)[C@@H]1C(O)=C(C(N)=O)C(=O)[C@@]2(O)C(O)=C3C(=O)c4c(O)cccc4[C@@](C)(O)[C@H]3C[C@@H]12 [TETRACYCLINE] | 25 (≈ 11.1 µg/mL) | 0.1 (≈ 0.0444 µg/mL) | 0.1 (≈ 0.0444 µg/mL) | 0.15 (≈ 0.0667 µg/mL) | 0.15 (≈ 0.0667 µg/mL) | 0.1 (≈ 0.0444 µg/mL) | 0.1 (≈ 0.0444 µg/mL) |  |  |  |  |  |  |  |  |  |  |  |  | 
3 | NC[C@H]1O[C@H](O[C@H]2[C@H](O)[C@@H](O[C@H]3O[C@H](CO)[C@@H](O)[C@H](N)[C@H]3O)[C@H](N)C[C@@H]2N)[C@H](N)C[C@@H]1O [TOBRAMYCIN] | 1.56 (≈ 0.729 µg/mL) | > 100 | 6.25 (≈ 2.92 µg/mL) | 12.5 (≈ 5.84 µg/mL) | 12.5 (≈ 5.84 µg/mL) | 6.25 (≈ 2.92 µg/mL) | 6.25 (≈ 2.92 µg/mL) |  |  |  |  |  |  |  |  |  |  |  |  | 
4 | CC[C@H]1OC(=O)[C@H](C)[C@@H](O[C@H]2C[C@@](C)(OC)[C@@H](O)[C@H](C)O2)[C@H](C)[C@@H](O[C@@H]2O[C@H](C)C[C@H](N(C)C)[C@H]2O)[C@](C)(O)C[C@@H](C)C(=O)[C@H](C)[C@@H](O)[C@]1(C)O [ERYTHROMYCIN] | > 100 | > 100 | 100 (≈ 73.4 µg/mL) | > 100 | > 100 | 37.5 (≈ 27.5 µg/mL) | 18.8 (≈ 13.8 µg/mL) |  |  |  |  |  |  |  |  |  |  |  |  | 
5 | Oc1c(Br)cc(Br)c2nc3ccccc3nc12 |  |  | 0.78 (≈ 0.276 µg/mL) |  |  |  | 1.56 (≈ 0.552 µg/mL) | 2.35 (≈ 0.832 µg/mL) | 0.25 | 1.17 (≈ 0.414 µg/mL) | < 1 | 5.08 | Active | 18.8 (≈ 6.66 µg/mL) |  |  |  |  |  | 
6 | O=S(=O)(Cc1ccccc1)Oc1c(Br)cc(Br)c2nc3ccccc3nc12 | > 100 | > 100 |  | > 100 | > 100 | > 100 |  | > 100 |  | > 100 |  | 0 | inactive | > 100 | > 100 | > 100 | > 100 | > 100 | > 100 | > 100
7 | Cc1cccc2nc3c(O)c(Br)c(Cl)c(Br)c3nc12 | 0.39 (≈ 0.157 µg/mL) | 0.1 (≈ 0.0402 µg/mL) | 0.1 (≈ 0.0402 µg/mL) | 0.1 (≈ 0.0402 µg/mL) | 0.1 (≈ 0.0402 µg/mL) | 0.1 (≈ 0.0402 µg/mL) | 0.15 (≈ 0.0604 µg/mL) | 0.1 (≈ 0.0402 µg/mL) | 0.81 | 0.1 (≈ 0.0402 µg/mL) | < 1 | 3.85 | inactive | 0.39 (≈ 0.157 µg/mL) | 18.3 | 0.15 (≈ 0.0604 µg/mL) | 0.1 (≈ 0.0402 µg/mL) | 0.1 (≈ 0.0402 µg/mL) | 0.1 (≈ 0.0402 µg/mL) | 0.1 (≈ 0.0402 µg/mL)
8 | Cc1cccc2nc3c(OS(=O)(=O)Cc4ccccc4)c(Br)c(Cl)c(Br)c3nc12 | > 100 | > 100 |  | > 100 | > 100 | > 100 |  | > 100 |  | > 100 |  | 0 | inactive | > 100 | 49.6 | > 100 | > 100 | > 100 | > 100 | > 100
